# GSK3beta inhib = human GSK3beta kinase inhibition; P49841; GST-GSK3beta kinase, ADP-Glo luminescence, 60 min; hits give low values; activity score (negative = inhibition), % at 10 µM; 0.038% of 300,000 active; AID 2097;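 active means more than half of replicate wells score below -50%, meaning over 50% inhibition versus plate controls; inconclusive means some replicates but at most half score below -50%; inactive means no replicate scores below -50%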
#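 Test system – GST-tagged human GSK3beta kinase, cell-free · Incubation – 60 min enzyme reaction, room temperature · Signal – ADP-Glo luminescence · Also added – peptide substrate and ATP at 25 µM · Controls – DMSO neutral wells and GW8510 at 20 µM as positive · Buffer or medium – Tris/MgCl2 kinase buffer · Measure – Luminescence-derived activity versus plate DMSO and GW8510 wells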
# proCasp3 act = activators of human procaspase-3; P42574; recombinant procaspase-3 D3A, Ac-DEVD-pNA absorbance 405 nm; activation, % at 8.5 µM; 0.11% of 330,000 active;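 active means activation above the mean of all tested compounds plus 3 SD, cut at about 21% in these data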
# Target sequence (P42574 whole entry D9A/D28A/D175A): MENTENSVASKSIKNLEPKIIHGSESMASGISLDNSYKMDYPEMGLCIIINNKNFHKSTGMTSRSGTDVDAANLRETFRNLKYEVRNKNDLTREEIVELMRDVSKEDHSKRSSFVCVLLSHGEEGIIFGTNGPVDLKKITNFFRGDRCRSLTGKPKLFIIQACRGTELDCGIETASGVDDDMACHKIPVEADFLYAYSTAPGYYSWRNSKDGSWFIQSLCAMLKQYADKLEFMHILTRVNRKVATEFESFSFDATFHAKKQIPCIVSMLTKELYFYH
#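 Test system: Procaspase-3 D3A mutant, all three cleavage aspartates alanine | Dosing: Single dose, 8.5 µM nominal compound, 0.8% DMSO | Schedule: 1 h preincubation, 2 h reaction | Technique: 405 nm absorbance of p-nitroaniline, reads at 0 and 120 min | Repeats: One well per compound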
# Bfl-1 A1 inh = inhibitors of the anti-apoptotic protein A1, read as caspase activation; MEF A1-2A-BIM cells, Caspase-Glo 3/7 luminescence, 3 h; percent of clofoctol response, vehicle zero; caspase activation, % (concentration not given with the values); 0.066% of 330,000 active;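 active means over half of replicate activation scores above 10%, or exactly half above 10 with the replicate mean above 10; inconclusive means replicate mean below 10 yet half the replicates above 10; inactive means over half of replicates below 10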
# proCasp7 act = counter-screen: procaspase-7 (human) activation. recombinant procaspase-7, Ac-DEVD-pNA absorbance 405 nm; D23A/D198A/D206A triple mutant, cannot self-cleave; scale: DMSO 0, 5 µM enzyme 100. activation, % at 8.5 µM. 0.093% of 330,000 active. AID 463210;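 active means percent activation above the screen-wide mean plus 3 SD, cut at about 25% in these data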
# Target sequence (P55210 whole entry D23A/D198A/D206A): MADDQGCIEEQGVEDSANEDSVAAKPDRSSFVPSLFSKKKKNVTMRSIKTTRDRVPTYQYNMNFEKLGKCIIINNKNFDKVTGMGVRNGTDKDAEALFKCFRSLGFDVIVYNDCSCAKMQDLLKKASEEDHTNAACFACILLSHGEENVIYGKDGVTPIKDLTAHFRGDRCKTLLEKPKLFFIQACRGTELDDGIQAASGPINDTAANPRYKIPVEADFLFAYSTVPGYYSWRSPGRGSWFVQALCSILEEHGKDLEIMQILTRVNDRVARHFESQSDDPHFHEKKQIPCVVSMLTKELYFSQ
#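 signal = Epi-absorbance of released pNA at 405 nm, two timepoints | assay system = Uncleavable procaspase-7 mutant enzyme | reagent = Ac-DEVD-pNA substrate, 400 µM as added | times = 1 h enzyme–compound preincubation and 2 h substrate reaction, both 25 °C | benchmarks = low DMSO alone, high DMSO plus 5 µM PC-7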
# GSK3 alpha inh = inhibitors of human GSK-3 alpha kinase. ADP-Glo luminescence, 60 min. inhibition, % at 10 µM. 0.1% of 320,000 active. AID 2650;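 active means more than half of replicates show inhibition above 20%; inconclusive means some but at most half of replicates above 20% inhibition; inactive means no replicate shows inhibition above 20%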;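 further: GST-tagged GSK-3 alpha with peptide substrate and 25 µM ATP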
# STK33 kinase inh = blocks human STK33 kinase activity | Q9BYT3 | purified STK33, MBP phosphorylation, ADP-Glo luminescence | inhibition, % at 10 µM | 0.073% of 320,000 active;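 active means inhibition at or above 25%, using the most active replicate where run in duplicate; inactive means inhibition below 25%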
# Numbers stand for hits; i = inactive; ? = inconclusive; nt = no result given. Hits are enriched below; roughly 0.38% of the tested compounds scored in any of these assays.
SMILES,GSK3beta inhib,proCasp3 act,Bfl-1 A1 inh,proCasp7 act,GSK3 alpha inh,STK33 kinase inh
O=C(Cn1ncc(Cl)c(Cl)c1=O)NCC1CCCCC1,nt,i,10,i,i,i
O=C(COc1ccccc1)N(CCc1ccccc1)c1nc(-c2ccc(F)cc2)cs1,i,i,i,i,i,i
CCOC(=O)c1cccc(Nc2nc(-c3cccnc3)nc3ccccc23)c1,i,i,i,i,i,i
CCC1(C)NC(=O)N(CC(=O)Nc2sc3c(c2C(N)=O)CCC3)C1=O (centres undefined),i,i,i,i,58,i
O=C(NCc1ccccc1)c1cc(-c2ccncc2)nc2ccc(S(=O)(=O)N3CCOCC3)cc12,i,i,i,i,i,i
Cc1ccc(-c2noc(CNC(=O)c3ccc4c(c3)OCO4)n2)cc1,i,i,i,i,i,i
COc1ccc(C(=O)NC2CC2)cc1OC1CCN(Cc2ccc(F)cc2F)CC1,i,i,i,i,i,i
O=C(NC(=S)Nc1ccccc1OC(F)F)c1ccc2c(c1)OCO2,nt,i,i,i,i,i
Cc1ccc(SCC(=O)Nc2ccc3c(c2)C(=O)NC3=O)cc1,i,i,i,i,i,i
Cc1ccc(CCNC(=O)c2cc(-c3ccncc3)nc3ccc(S(=O)(=O)N4CCOCC4)cc23)cc1,i,i,6.4,i,i,i
CC(Oc1ccc2c(c1)c1ccnc3c4ccccc4c(=O)n2c13)C(=O)NCCN1CCOCC1 (centres undefined),i,i,i,i,i,75
CN(Cc1c(C(=O)N/N=C/c2ccc(O)cc2)nnn1-c1nonc1N)C1CCCCC1,i,i,i,i,60,i
CS(=O)(=O)c1nc(-c2cccs2)cc(C(F)(F)F)n1,i,i,8.2,i,i,i
CC(C)c1nc2oc3c(N(C)CCO)ncnc3c2c2c1CCC2,i,i,i,i,i,i
Nc1ncc(-c2ccccc2)c(-c2ccc(O)cc2O)n1,i,i,i,i,60,i
CCOC(=O)CCCNS(=O)(=O)c1c(C)ccc2nsnc12,i,i,6.6,i,i,nt
CCNS(=O)(=O)c1ccc(NC(=O)CC(C)c2ccccc2)cc1 (centres undefined),i,i,i,i,i,i
Cc1cc(C(C#N)c2ccc(Cl)cc2)c(Cl)cc1NC(=O)c1cc(I)cc(I)c1O (centres undefined),i,i,5.8,i,i,i
COCCCNc1nc(N)c([N+](=O)[O-])c(N2CCCCCC2)n1,i,i,i,i,54,i
Cc1cc(C)cc(N=Cc2c(O)c3ccccc3oc2=O)c1,i,i,10,i,i,i
COC(=O)c1ccc(C(=O)NCCCCO)cc1,i,i,i,i,i,i
COc1cc2c(ccc3cc(OC)c(OC)c(O)c32)cc1O,i,i,i,i,i,35
CCn1c(SCC(=O)Nc2ccc(Br)cn2)nnc1C1CC1,-52,i,i,i,i,i
CCOCCCNC(=O)C1CCCN(S(=O)(=O)c2cccc3nsnc23)C1 (centres undefined),i,i,i,i,i,i
Cn1c(SCC(=O)Nc2ccc(Cl)cn2)nnc1C1CC1,i,i,i,i,51,i
SMILES,GSK3beta inhib,proCasp3 act,Bfl-1 A1 inh,proCasp7 act,GSK3 alpha inh,STK33 kinase inh
CCCC12CN3CC(CCC)(CN(C1)C3c1ccco1)C2=O (centres undefined),i,i,i,i,i,i
O=C(O)c1cccc(Nc2nc(-c3cccnc3)nc3ccccc23)c1,i,i,i,i,i,32
COc1ccc([C@H]2CC(=O)C=C(c3cc(Cl)ccc3C)C2)cc1,nt,i,i,i,i,i
CC1Oc2ccccc2C=C1/C=N/NC(=O)c1ccccc1 (centres undefined),i,i,i,i,i,i
CC(C)CNc1nc(N)c([N+](=O)[O-])c(N2CCCCCC2)n1,i,i,i,i,i,i
O=C(NCc1ccccc1)C12CC3CC(CC(Br)(C3)C1)C2,i,i,i,i,i,i
O=C(O)c1ccc(Nc2nc(-c3cccnc3)nc3ccccc23)cc1,i,i,i,i,61,i
Fc1ccc(CSc2nnc(-c3ccncc3)o2)cc1,-54,i,i,i,i,i
COc1ccc(C2Nc3ccc4ccccc4c3-c3c2c(=O)oc2ccccc32)cc1 (centres undefined),i,i,8.7,i,i,i
O=C(CSc1nnc(-c2cccs2)n1-c1cccc(Cl)c1)c1cccc2c1OCCO2,i,i,i,i,i,i
O=C(Nc1ncc([N+](=O)[O-])s1)C1CCN(S(=O)(=O)c2cnc[nH]2)CC1,i,i,i,i,51,i
Cc1cnc(NC(=O)C2CC(=O)N(c3ccc4c(c3)OCCO4)C2)s1 (centres undefined),nt,i,i,i,50,i
Cc1c(C#N)c(O)[nH]c(=O)c1N=Nc1ccc(S(N)(=O)=O)cc1,-76,i,i,i,79,i
CC(=O)OC[C@]12CC[C@H]3[C@@](C)(CC[C@H]4C(C)(C)CCC[C@]34C)[C@@H]1C[C@H](C1=CC(=O)O[C@H]1OC(C)=O)O2,nt,i,62,i,i,i
O=C(Nc1ccc(Cl)cc1)c1nc[nH]c1C(=O)NCCCNC(=O)c1[nH]cnc1C(=O)Nc1ccc(Cl)cc1,nt,i,13,i,i,i
CCOC(=O)c1c(C)oc2c1c(CN1CCN(C(=O)OCC)CC1)c(O)c1ccccc12,i,i,20,i,nt,nt
CCC(=O)Nc1sc2c(c1C(N)=O)CCN(C(C)=O)C2,i,i,i,i,i,i
CC(=O)N1CCc2c(sc(NC(=O)CN3C(=O)c4ccccc4C3=O)c2C(N)=O)C1,-52,i,i,i,i,i
C=CC(=O)Nc1ccc(CN2C(=O)N(c3c(Cl)c(OC)cc(OC)c3Cl)Cc3cnc(NCCCCN(CC)CC)nc32)cc1,nt,i,?,i,i,80
CCC(=O)c1c[nH]c(C(=O)N2CCOCC2)c1,i,i,i,i,i,i
O=C(Nc1ccc(Cl)cc1)c1nc[nH]c1C(=O)NCCN(CCNC(=O)c1[nH]cnc1C(=O)Nc1ccc(Cl)cc1)CCNC(=O)c1[nH]cnc1C(=O)Nc1ccc(Cl)cc1,nt,i,i,i,i,i
CCn1c(Cl)c(C=O)s/c1=N\S(=O)(=O)c1ccccc1,i,i,56,i,i,i
Cc1cc(C)c(N=Cc2c(O)c3ccccc3oc2=O)c(C)c1,i,i,i,i,i,i
CCCN(CCC)Cc1c(C(=O)N/N=C/C(C)=C\c2ccco2)nnn1-c1nonc1N,i,i,i,i,i,i
O=C(CSc1cccc[n+]1[O-])NC1CCCCC1,nt,i,8.3,i,i,i

# Assay outcomes from PubChem BioAssay.
